# Plk1 PBD FP – Plk1 polo box domain binding inhibitors, primary screen, biochemical, fluorescence polarization; Serine/threonine-protein kinase PLK1 (Homo sapiens), P53350; 97,000 tested, 0.13% active; inhibition, %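 (tested at about 20 µM)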; AID 693, 2007; Plk1 PBD phosphopeptide binding; in the data active = inhibition above about 34%, passing the limit was not always enough
# EphB4 antag – EphB4-ephrin-B2 interaction antagonists, primary screen, biochemical, TNYL-RAW peptide probe, fluorescence polarization. inhibition, % at 7 µM. EphB4 LBD / TNYL-RAW-Alexa532 peptide. 97,000 tested, 0.15% active. AID 720, 2007;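 active = inhibition above the screen-wide mean inhibition plus 3 SD, cut at about 15% in these data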
# PTPN22 inh 2 – PTPN22 phosphatase inhibitors, primary screen, biochemical, DiFMUP fluorescence, 2 µM | recombinant LYP catalytic domain | inhibition, % at 2 µM | 96,000 tested, 0.21% active;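 active = inhibition at 2 µM at or above a set limit, the screen mean plus 3 SD, cut at about 24% in these data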
# Rev-RRE block – HIV-1 Rev-RRE binding inhibitors, primary screen, biochemical, FRET, protein-RNA interaction; P05866; Rev peptide-RRE RNA binding; inhibition, % at 8 µM; 97,000 tested, 0.79% active; AID 704, 2007;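 active = inhibition above the screen-wide mean plus 3 SD, cut at about 35% in these data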
# Target sequence (P05866 whole entry, looked up): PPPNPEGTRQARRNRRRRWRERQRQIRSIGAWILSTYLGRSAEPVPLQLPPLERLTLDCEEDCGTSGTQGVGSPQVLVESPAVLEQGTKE
#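 Test system: labelled RRE RNA duplex and labelled Rev peptide. Times: 5 min compound–RNA preincubation, then 15 min with peptide, 25 °C. Doses: single-dose 8 µM. Measured by: FRET, excitation 480 nm, emission 540 nm donor and 671 nm acceptor. Measure: % inhibition of FRET ratio versus controls.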
# LYP act – LYP phosphatase activators, primary screen, biochemical, DiFMUP fluorescence, 2 µM; recombinant LYP; 0 = plate median, 100 = signal doubled; AID 697, 2007; activation, % at 2 µM; 96,000 tested, 0.11% active;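 active = activation at 2 µM above a set limit, the mean plus 5 SD, cut at about 37% in these data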
# PLK1 kinase inh – human PLK1 kinase inhibitors, primary screen, biochemical, TR-FRET; Serine/threonine-protein kinase PLK1 (Homo sapiens), P53350; recombinant PLK1 kinase, TR-FRET peptide phosphorylation; inhibition, % at 10 µM; 97,000 tested, 0.53% active; AID 619, 2007;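 active = inhibition of 50% or more in the single-concentration screen; inactive = inhibition below 50%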
# PLK1 confirm – PLK1 kinase activity inhibitors, confirmation, biochemical, TR-FRET, duplicate runs. recombinant PLK1 kinase, TR-FRET peptide phosphorylation. shares compounds with PLK1 kinase inh. AID 744, 2007. 210 tested, 20% active. inhibition, % at 10 µM;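 active = inhibition at or above 50% in each of two repeat confirmation tests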
# TR-FRET interf – compound interference with Plk1 assay readout, artefact control for Plk1 kinase inhibitor project, biochemical, TR-FRET, compound added post-reaction; shares compounds with PLK1 kinase inh; inhibition (interference), % at 10 µM; 210 tested, under 10 active;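 active = both duplicate runs show 50% or greater inhibition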
# A number is an active result; n = inactive; x = not tested or not shown. Only some compounds are listed: those with a hit (about 2% of all), similar ones and a draw of the others.
SMILES,Plk1 PBD FP,EphB4 antag,PTPN22 inh 2,Rev-RRE block,LYP act,PLK1 kinase inh,PLK1 confirm,TR-FRET interf
COc1ccc(C(=O)N2CCOCC2)cc1Br,n,n,n,n,n,130,n,n
N#CC1=C(N)N=C(SCc2cccc3ccccc23)C(C(N)=O)C12CCCCC2 (stereo not given),n,n,n,n,n,n,x,x
COCC(=O)Nc1nc2n(n1)C(c1ccccc1Cl)CC(c1ccc(OC)cc1)N2 (stereo not given),n,n,n,n,n,n,x,x
COc1cc(N/C=C(\C(C)=O)c2ccccc2)cc(OC)c1,n,n,n,n,n,n,x,x
O=C(Nc1ccc(Cl)cc1)c1ccncc1,n,n,n,n,n,n,x,x
CCSc1nnc(NC(=O)CSc2nnc(-c3c[nH]c4ccccc34)n2C)s1,n,n,x,n,x,76,n,n
Cc1ccc2cc(C#N)c(SCC(=O)N3CCCc4ccccc43)nc2c1C,n,n,n,n,n,n,x,x
Cc1ncc([N+](=O)[O-])n1CCOC(=O)Nc1ccc(Cl)c(Cl)c1,n,n,n,n,n,84,71,n
NC1(N)OC(CN2C(=O)c3ccccc3C2=O)CS1 (stereo not given),n,n,n,n,n,116,n,n
CC1CCCCN1c1cc(C#N)c(C#N)cc1[N+](=O)[O-] (stereo not given),n,n,n,n,n,n,x,x
COC(=O)CN1C(=O)S/C(=C/c2cc(C)n(C)c2C)C1=O,n,n,n,n,n,n,x,x
CC1=C(C(=O)OC(C)C)C(c2cccnc2)n2ncnc2N1 (stereo not given),n,n,x,n,x,83,n,n
O=C(COc1ccccc1)Nc1nnc(-c2ccc(Cl)s2)o1,n,n,x,n,x,72,n,n
CC(C)Cn1c(SCC(=O)NCc2ccc(Cl)cc2)nnc1-c1cccc(S(=O)(=O)N2CCOCC2)c1,n,n,n,n,n,n,x,x
CC(C)n1c(SCc2ccccc2F)nc2c1c(=O)n(C)c(=O)n2C,n,n,x,n,x,78,n,n
CC(CNCc1ccc2c(c1)OCO2)NCc1ccc2c(c1)OCO2 (stereo not given),n,n,x,n,x,74,n,n
Cc1cc(C)cc(OCC(O)CN2C(=O)NC(C)(C)C2=O)c1 (stereo not given),n,n,x,n,x,72,n,n
Cc1[nH]n(-c2ccccc2)c(=O)c1C(C[N+](=O)[O-])c1ccc(Br)cc1 (stereo not given),n,n,n,n,n,101,n,n
N#CCC(=O)Nc1sc2c(c1C(N)=O)CCCC2,n,n,x,n,x,70,n,n
CC12CC(c3ccccc3O1)N(C(=O)c1ccco1)C(=S)N2c1ccc(F)cc1 (stereo not given),n,n,n,n,n,n,x,x
COC(=O)c1ccc(CSc2nnc(-c3c[nH]c4ccccc34)n2C)o1,n,n,x,n,x,71,n,n
COCCn1c(SCC(N)=O)nnc1-c1c[nH]c2ccccc12,n,n,x,n,x,71,n,n
Cc1onc(-c2ccccc2)c1C(=O)NC(C)C,n,n,x,n,x,78,n,n
CCn1nc(C)c(/C=N/NC(=O)c2ccc3c(c2)c(C)c(C)n3Cc2ccccc2)c1C,n,n,n,n,n,n,x,x
COC(=O)c1ccc(NC(=O)CN(Cc2ccc(Cl)cc2)S(C)(=O)=O)cc1,n,n,n,n,n,n,x,x
SMILES,Plk1 PBD FP,EphB4 antag,PTPN22 inh 2,Rev-RRE block,LYP act,PLK1 kinase inh,PLK1 confirm,TR-FRET interf
CCCCNCc1cc(Br)c(OCc2cccs2)c(OC)c1,n,n,n,n,n,n,x,x
Nc1ncnc(Nc2cccc(C(F)(F)F)c2)n1,n,n,n,n,n,77,74,n
Cc1cccc(NC(=O)NCCN2C(=O)C3C4C=CC(C4)C3C2=O)c1 (stereo not given),n,n,x,n,x,73,n,n
CCCCNCc1cc(Br)c(OCC(=O)N2CCOCC2)c(OC)c1,n,n,n,n,n,125,n,n
CCOC(=O)Cc1cc(OC)c(OC)cc1Cc1cc(OC)c(OC)cc1CC(=O)OCC,n,n,n,n,n,n,x,x
COc1cccc(C2CC(c3ccc(Cl)cc3Cl)n3nc(N)nc3N2)c1 (stereo not given),n,n,x,n,x,75,n,n
CCN1C(=O)C(O)(CC(=O)c2ccc3c(c2)OCCO3)c2ccccc21 (stereo not given),n,n,x,n,x,72,n,n
CCOC(=O)c1c(NC(C)=O)sc2c1CCC(C=NCCCN(CC)CC)=C2Sc1ccccc1,n,n,n,n,n,n,x,x
CCOc1c(Br)ccc2c1sc1nc[nH]c(=O)c12,n,n,n,n,n,76,68,n
O=c1cc2[nH]c3ccccc3c(=O)n2nc1-c1ccccc1,n,n,n,n,n,n,x,x
O=C(COc1ccccc1)Nc1nnc(-c2ccccc2)o1,n,n,n,n,n,n,x,x
Brc1ccc(Oc2nnnn2-c2ccccc2)cc1,n,n,x,n,x,75,n,n
CC1CCN(C(c2cccs2)c2nnnn2Cc2ccccc2)CC1 (stereo not given),n,n,n,n,n,n,x,x
COc1cc(/C=N/NC(=O)c2sc(N)c(C#N)c2C)ccc1O,n,n,n,n,n,n,x,x
COCCn1c(N)c(C(=O)OCc2ccccc2)c2nc3ccccc3nc21,n,n,n,n,n,n,x,x
Cc1cc(C)nc(SCc2nc(N)nc(-c3ccccc3O)n2)n1,n,n,n,n,n,n,x,x
C=CCSc1nnc(-c2cc(Br)ccc2N)c(=O)[nH]1,n,n,x,n,x,71,n,n
COc1cc(/C=C/c2cc(OC(C)=O)c3ccccc3n2)c(OC(C)=O)c([N+](=O)[O-])c1,n,n,n,n,n,n,x,x
C=C(C)C(=O)OC1(C(F)(F)F)Oc2cc(C)ccc2NC1=O (stereo not given),n,n,n,n,n,n,x,x
O=C(NCc1ccc2c(c1)OCO2)c1ccc(CS(=O)(=O)c2ccc(Br)cc2)o1,n,n,x,n,x,76,n,n
CCN1CCc2nc(NC(=O)Cc3ccc4c(c3)OCCO4)sc2C1,n,n,n,n,n,n,x,x
Cc1ccc(C(=O)O)cc1S(=O)(=O)N1CCSCC1,n,n,n,n,n,82,n,n
